Published values collected from several papers.
Protocols differ between the studies behind these lines.
Read-out: thermal stability
Technique: DSF
SIRT2: NAD-dependent protein deacetylase sirtuin-2 (SIRT2, Homo sapiens, UniProt Q8IXJ6)
GAK: Cyclin-G-associated kinase (GAK, Homo sapiens, UniProt O14976)
DCLK1: Serine/threonine-protein kinase DCLK1 (DCLK1, Homo sapiens, UniProt O15075)
lecA: PA-I galactophilic lectin (lecA, Pseudomonas aeruginosa, UniProt Q05097)

Cc1cc(C)nc(SCC(=O)Nc2ncc(Cc3cccc(OCc4cn(Cc5ccccc5C)nn4)c3)s2)n1  ΔTm (SIRT2; 25 µM): 4.26 °C
FC(F)(F)c1ccc2nccc(Nc3ccc(Cl)cc3)c2c1  ΔTm (GAK; 10 µM): 4.3 °C
CCC1(CC)NC(=O)c2c(c3ccc(Cl)c(Cl)c3n2C)C1C#N (centres unmarked)  ΔTm (DCLK1; 10 µM): 0 °C
COc1ccccc1Nc1ccnc2ccc(C(F)(F)F)cc12  ΔTm (GAK; 10 µM): 3 °C
N#Cc1cccc(O)c1O  ΔTm (lecA; 4 mM): 1.8 °C
Fc1cc(Nc2ccnc3ccc(C(F)(F)F)cc23)cc(F)c1F  ΔTm (GAK; 10 µM): 3.7 °C
CCN1CCC2(CC1)NC(=O)c1c(c3ccc(Cl)c(Cl)c3n1C)C2C#N (racemic)  ΔTm (DCLK1; 10 µM): 0.1 °C
Cc1cc(C)nc(SCC(=O)Nc2ncc(Cc3cccc(OCc4cn(Cc5ccc(OCCN6CCOCC6)cc5)nn4)c3)s2)n1  ΔTm (SIRT2; 25 µM): 6.63 °C
CC(C)(C)c1ccc(O)c(O)c1  ΔTm (lecA; 4 mM): -15.4 °C
CCCCCCCC(=O)Nc1ncc(Cc2cccc(OCc3cn(CCOC)nn3)c2)s1  ΔTm (SIRT2; 25 µM): 4.28 °C
Cn1c2c(Cl)c(Cl)ccc2c2cn[nH]c(=O)c21  ΔTm (DCLK1; 10 µM): -0.2 °C
